The source made the active and inactive calls. The calls are words filed in the database; no cut-off is given here.
Assays:
Nociceptin receptor [1] = molecular target: Nociceptin receptor (Mus musculus, UniProt P35377); assay: Inhibition of [3H]NC-NH2 binding to mouse forebrain membranes; set-up: species or system Membrane
[2] = molecular target: Nociceptin receptor (Mus musculus) (UniProt P35377); assay: Maximum receptor binding in the electrically stimulated mouse vas deferens; assay type: functional, tissue-based
Procedure, shortened: (§1)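 Vas deferens from male Swiss mice (25-30 g) is held in Mg2+-free Krebs at 33 °C, gassed with 95% O2/5% CO2 at pH 7.4. Tissue is stimulated at 0.05 Hz with 1 ms supramaximal pulses under 0.3 g resting tension, and twitches are recorded isotonically.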

Mus musculus [3] = species on record: Mus musculus; assay: Antagonist activity of compound in the electrically stimulated mouse vas deferens; assay type: functional
Procedure, shortened: (§2)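 Peptides without agonist effect in the mouse vas deferens (Mg2+-free Krebs, 33 °C, 0.05 Hz, 1 ms pulses) are tested up to 10 μM. Each is added 15 min before a cumulative concentration-response curve to NC(1-13)-NH2. pKB is calculated with the Gaddum-Schild equation, taking slope as unity, from the concentration-ratio of equieffective agonist concentrations.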

Nociceptin receptor [4] = molecular target: Nociceptin receptor (Homo sapiens, UniProt P41146); assay: Inhibition of forskolin stimulated cAMP accumulation in CHO cells stably expressing the human OP4 receptor; assay type: functional, cell-based
Mus musculus [5] = species on record: Mus musculus; assay: Maximum receptor binding assay determined by using mouse forebrain membrane and [3H]NC-NH2; assay type: functional
Procedure, shortened: (§3)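 Forebrains from male Swiss mice are homogenised in 50 mM Tris-HCl, 2 mM EDTA, 100 μM PMSF, pH 7.4. Membranes are preincubated 30 min at 37 °C and stored at -80 °C. Displacement uses 0.5 nM [3H]NC-NH2, 200 μg protein, and graded ligand concentrations up to 10 μM, for 120 min at 25 °C.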

Mus musculus [6] = species on record: Mus musculus; assay: Maximum receptor binding using mouse forebrain membranes and [3H]NC-NH2; assay type: functional; details: Membrane; procedure, shortened: as §3
Mus musculus [7] = species on record: Mus musculus; assay: Agonist activity of compound in the electrically stimulated mouse vas deferens; Inactive; assay type: functional; procedure, shortened: as §1
Mus musculus [8] = species on record: Mus musculus; assay: Maximum receptor binding assay determined by using mouse forebrain membrane and [3H]NC-NH2; Inactive; assay type: functional; procedure, shortened: as §3
Mus musculus [9] = species on record: Mus musculus; assay: Antagonist activity of compound in the electrically stimulated mouse vas deferens; Inactive; assay type: functional; procedure, shortened: as §2
Mus musculus [10] = species on record: Mus musculus; assay: Maximum receptor binding assay determined by using mouse forebrain membrane and [3H]NC-NH2 at 10 uM; assay type: functional
Mus musculus [11] = species on record: Mus musculus; assay: receptor binding constant using mouse forebrain membranes and [3H]NC-NH2 as radioligand; assay type: functional, Membrane; procedure, shortened: as §3

Chain of Nociceptin receptor (Mus musculus, UniProt P35377) (P35377 whole entry): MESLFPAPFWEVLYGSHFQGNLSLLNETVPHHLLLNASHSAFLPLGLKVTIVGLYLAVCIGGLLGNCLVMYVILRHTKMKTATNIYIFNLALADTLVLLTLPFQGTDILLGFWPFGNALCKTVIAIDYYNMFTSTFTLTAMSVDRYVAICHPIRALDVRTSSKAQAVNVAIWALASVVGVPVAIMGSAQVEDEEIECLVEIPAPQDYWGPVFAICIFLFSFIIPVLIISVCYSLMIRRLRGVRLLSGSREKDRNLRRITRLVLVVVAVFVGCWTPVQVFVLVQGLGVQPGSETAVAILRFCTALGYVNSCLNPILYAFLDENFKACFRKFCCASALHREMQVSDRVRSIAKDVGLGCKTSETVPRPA
Chain of Nociceptin receptor (Mus musculus) (P35377 whole entry): as above
Chain of Nociceptin receptor (Homo sapiens, UniProt P41146) (P41146 whole entry): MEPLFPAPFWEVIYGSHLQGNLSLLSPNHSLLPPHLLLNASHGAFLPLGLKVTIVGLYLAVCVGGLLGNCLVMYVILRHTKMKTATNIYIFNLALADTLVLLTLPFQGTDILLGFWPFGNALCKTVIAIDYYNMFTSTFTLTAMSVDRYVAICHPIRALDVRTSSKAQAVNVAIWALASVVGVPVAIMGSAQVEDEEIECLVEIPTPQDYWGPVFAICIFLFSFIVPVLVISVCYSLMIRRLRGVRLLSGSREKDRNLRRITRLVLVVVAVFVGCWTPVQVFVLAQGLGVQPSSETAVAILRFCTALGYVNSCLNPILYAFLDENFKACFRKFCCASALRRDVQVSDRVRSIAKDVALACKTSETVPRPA

## C[C@H](NC(=O)CNC(=O)[C@@H](NC(=O)[C@H](Cc1ccc(C(F)(F)F)cc1)NC(=O)CNC(=O)CNC(=O)[C@@H](N)Cc1ccccc1)[C@@H](C)O)C(=O)N[C@@H](CCCN=C(N)N)C(=O)N[C@@H](CCCCN)C(=O)N[C@@H](CO)C(=O)N[C@@H](C)C(=O)N[C@@H](CCCN=C(N)N)C(=O)N[C@@H](CCCCN)C(N)=O
Nociceptin receptor [1]
  Ki: 1 nM
[2]
  Emax: -75%

## C[C@H](NC(=O)CNC(=O)[C@@H](NC(=O)[C@H](Cc1ccc(N)cc1)NC(=O)CNC(=O)CNC(=O)[C@@H](N)Cc1ccccc1)[C@@H](C)O)C(=O)N[C@@H](CCCN=C(N)N)C(=O)N[C@@H](CCCCN)C(=O)N[C@@H](CO)C(=O)N[C@@H](C)C(=O)N[C@@H](CCCN=C(N)N)C(=O)N[C@@H](CCCCN)C(N)=O
Nociceptin receptor [1]
  Ki: 1780 nM
[2]
  Emax: -23%

## C[C@H](NC(=O)CNC(=O)[C@@H](NC(=O)[C@H](Cc1ccc(O)cc1)NC(=O)CNC(=O)CNC(=O)[C@@H](N)Cc1ccccc1)[C@@H](C)O)C(=O)N[C@@H](CCCN=C(N)N)C(=O)N[C@@H](CCCCN)C(=O)N[C@@H](CO)C(=O)N[C@@H](C)C(=O)N[C@@H](CCCN=C(N)N)C(=O)N[C@@H](CCCCN)C(N)=O
Mus musculus [3]
  pKb: 5.47
Nociceptin receptor [1]
  Ki: 501 nM
Nociceptin receptor [4]
  EC50: 135 nM

## C[C@H](NC(=O)CNC(=O)[C@@H](NC(=O)[C@H](Cc1ccc2ccccc2c1)NC(=O)CNC(=O)CNC(=O)[C@@H](N)Cc1ccccc1)[C@@H](C)O)C(=O)N[C@@H](CCCN=C(N)N)C(=O)N[C@@H](CCCCN)C(=O)N[C@@H](CO)C(=O)N[C@@H](C)C(=O)N[C@@H](CCCN=C(N)N)C(=O)N[C@@H](CCCCN)C(N)=O
Mus musculus [5]
  Emax: -75%

## C[C@H](NC(=O)CNC(=O)[C@@H](NC(=O)[C@H](Cc1ccc(Cl)cc1)NC(=O)CNC(=O)CNC(=O)[C@@H](N)Cc1ccccc1)[C@@H](C)O)C(=O)N[C@@H](CCCN=C(N)N)C(=O)N[C@@H](CCCCN)C(=O)N[C@@H](CO)C(=O)N[C@@H](C)C(=O)N[C@@H](CCCN=C(N)N)C(=O)N[C@@H](CCCCN)C(N)=O
Nociceptin receptor [1]
  Ki: 0.794 nM
[2]
  Emax: -82%

## C[C@H](NC(=O)CNC(=O)[C@@H](NC(=O)[C@H](Cc1cccc2ccccc12)NC(=O)CNC(=O)CNC(=O)[C@@H](N)Cc1ccccc1)[C@@H](C)O)C(=O)N[C@@H](CCCN=C(N)N)C(=O)N[C@@H](CCCCN)C(=O)N[C@@H](CO)C(=O)N[C@@H](C)C(=O)N[C@@H](CCCN=C(N)N)C(=O)N[C@@H](CCCCN)C(N)=O
Mus musculus [6]
  Emax: -80%

## C[C@H](NC(=O)CNC(=O)[C@@H](NC(=O)[C@@H](NC(=O)CNC(=O)CNC(=O)[C@@H](N)Cc1ccccc1)[C@@H](C)c1ccccc1)[C@@H](C)O)C(=O)N[C@@H](CCCN=C(N)N)C(=O)N[C@@H](CCCCN)C(=O)N[C@@H](CO)C(=O)N[C@@H](C)C(=O)N[C@@H](CCCN=C(N)N)C(=O)N[C@@H](CCCCN)C(N)=O
Mus musculus [5]
  Emax: -86%

## C[C@H](NC(=O)CNC(=O)[C@@H](NC(=O)[C@H](Cc1ccc([N+](=O)[O-])cc1)NC(=O)CNC(=O)CNC(=O)[C@@H](N)Cc1ccccc1)[C@@H](C)O)C(=O)N[C@@H](CCCN=C(N)N)C(=O)N[C@@H](CCCCN)C(=O)N[C@@H](CO)C(=O)N[C@@H](C)C(=O)N[C@@H](CCCN=C(N)N)C(=O)N[C@@H](CCCCN)C(N)=O
Nociceptin receptor [1]
  Ki: 0.302 nM
[2]
  Emax: -86%

## CC(C)C[C@H](NC(=O)[C@H](CCCCN)NC(=O)[C@H](CCCN=C(N)N)NC(=O)[C@H](C)NC(=O)[C@H](CO)NC(=O)[C@H](CCCCN)NC(=O)[C@H](CCCN=C(N)N)NC(=O)[C@H](C)NC(=O)CNC(=O)[C@@H](NC(=O)[C@H](Cc1ccccc1)NC(=O)CNC(=O)CNC(=O)[C@@H](N)Cc1ccccc1)[C@@H](C)O)C(=O)N[C@@H](C)C(=O)N[C@@H](CC(N)=O)C(=O)N[C@@H](CCC(N)=O)C(=O)O
Nociceptin receptor [1]
  Ki: 1.91 nM

## C[C@H](NC(=O)CNC(=O)[C@@H](NC(=O)[C@H](Cc1ccc(-c2ccccc2)cc1)NC(=O)CNC(=O)CNC(=O)[C@@H](N)Cc1ccccc1)[C@@H](C)O)C(=O)N[C@@H](CCCN=C(N)N)C(=O)N[C@@H](CCCCN)C(=O)N[C@@H](CO)C(=O)N[C@@H](C)C(=O)N[C@@H](CCCN=C(N)N)C(=O)N[C@@H](CCCCN)C(N)=O
Mus musculus [7]
  Log EC50: inactive
Mus musculus [8]
  Emax: inactive
Mus musculus [9]
  pKb: inactive

## C[C@H](NC(=O)CNC(=O)[C@@H](NC(=O)[C@H](Cc1ccc(I)cc1)NC(=O)CNC(=O)CNC(=O)[C@@H](N)Cc1ccccc1)[C@@H](C)O)C(=O)N[C@@H](CCCN=C(N)N)C(=O)N[C@@H](CCCCN)C(=O)N[C@@H](CO)C(=O)N[C@@H](C)C(=O)N[C@@H](CCCN=C(N)N)C(=O)N[C@@H](CCCCN)C(N)=O
Nociceptin receptor [1]
  Ki: 17.4 nM
[2]
  Emax: -76%

## C[C@H](NC(=O)CNC(=O)[C@@H](NC(=O)CN(Cc1ccccc1)C(=O)CNC(=O)CNC(=O)[C@@H](N)Cc1ccccc1)[C@@H](C)O)C(=O)N[C@@H](CCCN=C(N)N)C(=O)N[C@@H](CCCCN)C(=O)N[C@@H](CO)C(=O)N[C@@H](C)C(=O)N[C@@H](CCCN=C(N)N)C(=O)N[C@@H](CCCCN)C(N)=O
Mus musculus [10]
  Emax: -16%

## C[C@H](NC(=O)CNC(=O)[C@@H](NC(=O)[C@H](Cc1ccc(Br)cc1)NC(=O)CNC(=O)CNC(=O)[C@@H](N)Cc1ccccc1)[C@@H](C)O)C(=O)N[C@@H](CCCN=C(N)N)C(=O)N[C@@H](CCCCN)C(=O)N[C@@H](CO)C(=O)N[C@@H](C)C(=O)N[C@@H](CCCN=C(N)N)C(=O)N[C@@H](CCCCN)C(N)=O
Nociceptin receptor [1]
  Ki: 1.82 nM
[2]
  Emax: -85%

## C[C@H](NC(=O)CNC(=O)[C@@H](NC(=O)[C@H](Cc1cccc(F)c1)NC(=O)CNC(=O)CNC(=O)[C@@H](N)Cc1ccccc1)[C@@H](C)O)C(=O)N[C@@H](CCCN=C(N)N)C(=O)N[C@@H](CCCCN)C(=O)N[C@@H](CO)C(=O)N[C@@H](C)C(=O)N[C@@H](CCCN=C(N)N)C(=O)N[C@@H](CCCCN)C(N)=O
Nociceptin receptor [1]
  Ki: 0.891 nM
[2]
  Emax: -90%

## C[C@H](NC(=O)CNC(=O)[C@@H](NC(=O)[C@H](Cc1ccc(F)cc1)NC(=O)CNC(=O)CNC(=O)[C@@H](N)Cc1ccccc1)[C@@H](C)O)C(=O)N[C@@H](CCCN=C(N)N)C(=O)N[C@@H](CCCCN)C(=O)N[C@@H](CO)C(=O)N[C@@H](C)C(=O)N[C@@H](CCCN=C(N)N)C(=O)N[C@@H](CCCCN)C(N)=O
Nociceptin receptor [1]
  Ki: 0.398 nM
[2]
  Emax: -85%

## C[C@H](NC(=O)CNC(=O)[C@@H](NC(=O)[C@H](Cc1ccccc1)NC(=O)CNC(=O)CNC(=O)[C@@H](N)Cc1ccccc1)[C@@H](C)O)C(=O)N[C@@H](CCCNC(=N)N)C(=O)N[C@@H](CCCCN)C(=O)N[C@@H](CO)C(=O)N[C@@H](C)C(=O)N[C@@H](CCCNC(=N)N)C(=O)N[C@@H](CCCCN)C(N)=O
Mus musculus [5]
  Emax: -82%

## COc1ccc(C[C@H](NC(=O)CNC(=O)CNC(=O)[C@@H](N)Cc2ccccc2)C(=O)N[C@H](C(=O)NCC(=O)N[C@@H](C)C(=O)N[C@@H](CCCN=C(N)N)C(=O)N[C@@H](CCCCN)C(=O)N[C@@H](CO)C(=O)N[C@@H](C)C(=O)N[C@@H](CCCN=C(N)N)C(=O)N[C@@H](CCCCN)C(N)=O)[C@@H](C)O)cc1
Nociceptin receptor [1]
  Ki: 89.1 nM
[2]
  Emax: -80%
Nociceptin receptor [4]
  EC50: 63.1 nM

## C[C@H](NC(=O)CNC(=O)[C@@H](NC(=O)[C@H](CC1CCCCC1)NC(=O)CNC(=O)CNC(=O)[C@@H](N)Cc1ccccc1)[C@@H](C)O)C(=O)N[C@@H](CCCN=C(N)N)C(=O)N[C@@H](CCCCN)C(=O)N[C@@H](CO)C(=O)N[C@@H](C)C(=O)N[C@@H](CCCN=C(N)N)C(=O)N[C@@H](CCCCN)C(N)=O
Mus musculus [10]
  Emax: -34%

## Cc1ccc(C[C@H](NC(=O)CNC(=O)CNC(=O)[C@@H](N)Cc2ccccc2)C(=O)N[C@H](C(=O)NCC(=O)N[C@@H](C)C(=O)N[C@@H](CCCN=C(N)N)C(=O)N[C@@H](CCCCN)C(=O)N[C@@H](CO)C(=O)N[C@@H](C)C(=O)N[C@@H](CCCN=C(N)N)C(=O)N[C@@H](CCCCN)C(N)=O)[C@@H](C)O)cc1
Mus musculus [11]
  Log Ki: -7.84
[2]
  Emax: -73%

## C[C@H](NC(=O)CNC(=O)[C@@H](NC(=O)[C@H](Cc1ccccc1)N(C)C(=O)CNC(=O)CNC(=O)[C@@H](N)Cc1ccccc1)[C@@H](C)O)C(=O)N[C@@H](CCCN=C(N)N)C(=O)N[C@@H](CCCCN)C(=O)N[C@@H](CO)C(=O)N[C@@H](C)C(=O)N[C@@H](CCCN=C(N)N)C(=O)N[C@@H](CCCCN)C(N)=O
Mus musculus [5]
  Emax: -84%

## C[C@H](NC(=O)CNC(=O)[C@@H](NC(=O)[C@H](Cc1ccc(C#N)cc1)NC(=O)CNC(=O)CNC(=O)[C@@H](N)Cc1ccccc1)[C@@H](C)O)C(=O)N[C@@H](CCCN=C(N)N)C(=O)N[C@@H](CCCCN)C(=O)N[C@@H](CO)C(=O)N[C@@H](C)C(=O)N[C@@H](CCCN=C(N)N)C(=O)N[C@@H](CCCCN)C(N)=O
Nociceptin receptor [1]
  Ki: 0.603 nM
[2]
  Emax: -84%

## C[C@H](NC(=O)CNC(=O)[C@@H](NC(=O)[C@H](Cc1ccccc1F)NC(=O)CNC(=O)CNC(=O)[C@@H](N)Cc1ccccc1)[C@@H](C)O)C(=O)N[C@@H](CCCN=C(N)N)C(=O)N[C@@H](CCCCN)C(=O)N[C@@H](CO)C(=O)N[C@@H](C)C(=O)N[C@@H](CCCN=C(N)N)C(=O)N[C@@H](CCCCN)C(N)=O
Nociceptin receptor [1]
  Ki: 3.63 nM
[2]
  Emax: -94%

— ChEMBL document CHEMBL1134643 (J Med Chem, 2001)
